# Source: ChEMBL document CHEMBL1124938, “Antihypertensive dihydropyridines with 1,4,4-trisubstitution” (1990)
# Key:
# Rattus norvegicus [1] = test: Total antihypertensive activity was obtained from the area between compound and control MAP (mean arterial pressure) curves, after (ip) 30 mg/kg administration in spontaneously hypertensive rats (SHR).; assay type: functional, Artery
# Procedure, shortened: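 SHR dosed once ip at 30 mg/kg in 1% methylcellulose suspension (n = 3), with vehicle-dosed concurrent controls (n = 3). MAP recorded continuously over 24 h; time points 0, 0.25, 0.5, 1, 2, 4, 6, 12, 18 and 24 h used. Value is area between drug and control MAP curves, in mmHg × h.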
# Rattus norvegicus [2] = test: Antihypertensive effects in conscious, unrestrained, spontaneously hypertensive rats after 100 mg/kg p.o. administration.; assay type: functional; conditions: route oral
# Procedure, shortened: (§1)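 SHR housed singly with free access to tap water, overnight recovery before testing. Compound suspended in 1% methylcellulose, given once ip at 30 mg/kg or by oral gavage at 100 mg/kg (n = 3); concurrent controls (n = 3) got 1 mL vehicle by same route. MAP recorded continuously 24 h; value is maximum change from concurrent control, mean ± SEM.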
# Rattus norvegicus [3] = test: Antihypertensive effects in conscious, unrestrained, spontaneously hypertensive rats after 30 mg/kg i.p. administration.; assay type: functional; conditions: route intraperitoneal; procedure, shortened: as §1
SMILES,Antihypertensive activity (Rattus norvegicus [1]),Max change in blood pressure (Rattus norvegicus [2]),Max change in blood pressure (Rattus norvegicus [3]),Activity (Rattus norvegicus [1])
CC1(C)C=CN(C(=O)c2cccnc2)C=C1,291 mmHg·h,-26 mmHg,-19 mmHg,–
CN(C)CCN1C=CC(c2ccccc2)(c2ccccc2)C=C1,–,-14 mmHg,-30 mmHg,–
CC1(C)C=CN(/C(=N/c2ccccc2)N2CCCC2)C=C1.O=C(O)/C=C\C(=O)O,–,19 mmHg,27 mmHg,–
CN(C)CC(=O)N1C=CC(C)(C)C=C1.O=C(O)/C=C\C(=O)O,–,-39 mmHg,-52 mmHg,132 mmHg·h
COc1ccc(CCN2C=CC(c3ccccc3)(c3ccccc3)C=C2)cc1OC,–,-7 mmHg,-7 mmHg,–
CNC(=O)N1C=CC(C)(C)C=C1,–,-41 mmHg,-34 mmHg,–
CC1(C)C=CN(C(=O)c2ccccc2)C=C1,210 mmHg·h,-27 mmHg,-21 mmHg,–
COC(=O)CCCN1C=CC(C)(C)C=C1,–,-45 mmHg,-42 mmHg,696 mmHg·h
CNC(=O)N1C=CC(c2ccccc2)(c2ccccc2)C=C1,–,-11 mmHg,17 mmHg,–
COC(=O)C1=C(C)NC(C)=C(C(=O)OC)C1c1ccccc1[N+](=O)[O-] [NIFEDIPINE],–,-68 mmHg,-71 mmHg,–
CC1(C)C=CN(C(=O)C(c2ccccc2)c2ccccc2)C=C1,–,-6 mmHg,-9 mmHg,–
CN(C)CC(=O)N1C=CC(c2ccccc2)(c2ccccc2)C=C1.Cl,362 mmHg·h,-12 mmHg,-29 mmHg,–
COc1ccc(CC(=O)N2C=CC(C)(C)C=C2)cc1OC,–,23 mmHg,-21 mmHg,–
O=C(c1ccccc1)N1C=CC(c2ccccc2)(c2ccccc2)C=C1,–,12 mmHg,11 mmHg,–
Cc1csc(N2C=CC(C)(C)C=C2)n1,–,-21 mmHg,14 mmHg,–
COC(=O)CCN1C=CC(C)(C)C=C1,–,-19 mmHg,-71 mmHg,1360 mmHg·h
CC1(C)C=CN(C(=O)c2ccc[nH]2)C=C1,–,-7 mmHg,6 mmHg,–
CC1(C)C=CN(C(=O)Nc2ccccc2)C=C1,–,-15 mmHg,-24 mmHg,–
COC(=O)CCCCN1C=CC(C)(C)C=C1,–,-11 mmHg,-58 mmHg,943 mmHg·h
CN(C)CCN1C=CC(C)(C)C=C1,281 mmHg·h,-10 mmHg,-32 mmHg,–
COC(=O)CCCN1C=CC(c2ccc(OC)cc2)(c2ccc(OC)cc2)C=C1,–,-21 mmHg,11 mmHg,–
